Assay results from ChEMBL document CHEMBL1799963, “Discovery of novel benzopyranyl tetracycles that act as inhibitors of osteoclastogenesis induced by receptor activator of NF-κB ligand” (J Med Chem, 2010).
Active and inactive are the calls of the source. The calls are words filed in the database; no cut-off is given here.

How the values were obtained:
RAW264.7 [1] = assay: Inhibition of RANKL-induced osteoclastogenesis in mouse RAW264.7 cells assessed as TRAP-positive cells at 10 uM after 1 hr by microplate reader assay; format: functional; design: scale not given: the % may be the effect or the level left
Procedure, shortened: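 RAW264.7 plated at 1 10^3 cells/well in α-MEM/10% FBS with 100 ng/mL RANKL; compound (10 μM) or DMSO vehicle added after 24 h. On day 4, cells fixed (10% formalin 10 min, 95% ethanol 1 min). TRAP activity measured in 50 mM citrate pH 4.6 with 10 mM tartrate and 5 mM p-nitrophenylphosphate for 1 h, stopped with 0.1 N NaOH, A410. Triplicate; 100% = RANKL minus vehicle difference.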

Macrophage = assay: Inhibition of RANKL-induced osteoclastogenesis in BALB/c mouse Bone marrow macrophages assessed as decrease in TRAP-positive cells after 1 hr by microplate reader assay; format: functional, cell-based
Procedure, shortened: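 BALB/c femur/tibia monocytes grown 1 day with 10 ng/mL M-CSF, then nonadherent cells 3 days with 30 ng/mL M-CSF. Adherent BMMs plated at 3 10^5 cells/well with 100 ng/mL RANKL and 30 ng/mL M-CSF, then given compound dose series. TRAP activity read via p-nitrophenylphosphate hydrolysis (pH 4.6 citrate, tartrate, 1 h, A410). IC50 derived.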

[2] = Cytotoxicity against mouse RAW264.7 cells assessed as cell viability at 30 uM after day 1 by CCK-8 assay; format: cell-based; conditions: read-out: Activity
Procedure, shortened: (§1)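 RAW264.7 cells exposed to compound at 30 μM final for 1 day or 4 days; viability read by CCK-8 assay.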

[3] = Cytotoxicity against mouse RAW264.7 cells assessed as cell viability at 30 uM after day 4 by CCK-8 assay; format: cell-based; conditions: read-out: Activity; procedure, shortened: as §1
RAW264.7 [4] = assay: Inhibition of RANKL-induced osteoclastogenesis in mouse RAW264.7 cells assessed as decrease in TRAP-positive cells after 1 hr by microplate reader assay; format: functional, cell-based; conditions: RAW264.7, 1 h
Procedure, shortened: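 RAW264.7 in α-MEM/10% FBS plus 100 ng/mL RANKL; compound or DMSO vehicle added after 24 h, dose-dependent series. On day 4, cells fixed and TRAP activity read as p-nitrophenylphosphate (5 mM) hydrolysis in tartrate-containing citrate buffer pH 4.6, 1 h, NaOH stop, A410. IC50 derived; triplicate.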

RAW264.7 [5] = assay: Inhibition of MMP-7 mRNA expression in mouse RAW264.7 cells at 10 uM by RT-PCR analysis; format: functional, cell-based
RAW264.7 [6] = assay: Downregulation of RANKL-induced NFATc1 mRNA expression in mouse RAW264.7 cells at 10 uM by RT-PCR analysis; format: functional, cell-based
RAW264.7 [7] = assay: Inhibition of TRAP mRNA expression in mouse RAW264.7 cells at 10 uM by RT-PCR analysis; format: functional, cell-based
RAW264.7 [8] = assay: Inhibition of RANKL-induced ERK phosphorylation in mouse RAW264.7 cells at 10 uM by Western blot analysis; format: cell-based
[9] = Inhibition of NFkappa signaling in mouse RAW264.7 cells assessed as reduction in RANKL-induced transcriptional activation on NF-kappaB by luciferase reporter gene assay; format: cell-based
RAW264.7 [10] = assay: Downregulation of RANKL-induced fra2 mRNA expression in mouse RAW264.7 cells at 10 uM by RT-PCR analysis; format: functional, cell-based
RAW264.7 [11] = assay: Downregulation of RANKL-induced c-fos mRNA expression in mouse RAW264.7 cells at 10 uM by RT-PCR analysis; format: functional, cell-based
RAW264.7 [12] = assay: Inhibition of c-Src mRNA expression in mouse RAW264.7 cells at 10 uM by RT-PCR analysis; format: functional, cell-based
[13] = Inhibition of NFkappa signaling in mouse RAW264.7 cells assessed as reduction in RANKL-induced transcriptional activation on NF-kappaB at 10 uM by luciferase reporter gene assay; format: cell-based

## CC1(C)Oc2cc(O)ccc2C2C1=CCn1c(=O)n(-c3ccc(Br)cc3)c(=O)n12 (centres undefined)
RAW264.7 [1]
  Activity: 83%

## COc1ccc2c(c1)OC(C)(C)C1=CCn3c(=O)n(-c4ccccc4)c(=O)n3C12 (centres undefined)
RAW264.7 [1]
  Activity: 108%

## CC1(C)Oc2cc(O)ccc2C2C1=CCn1c(=O)n(Cc3ccccc3)c(=O)n12 (centres undefined)
RAW264.7 [1]
  Activity: 98%

## CC1(C)Oc2cc(O)ccc2C2C1=CCn1c(=O)n(-c3ccc(Cl)cc3)c(=O)n12 (centres undefined)
RAW264.7 [1]
  Activity: 112%

## CC1(C)Oc2cc(O)ccc2C2C1=CCn1c(=O)n(C3CCCCC3)c(=O)n12 (centres undefined)
RAW264.7 [1]
  Activity: 113%

## CC1(C)Oc2cc(O)ccc2C2C1=CCn1c(=O)n(-c3ccccc3I)c(=O)n12 (centres undefined)
RAW264.7 [1]
  Activity: 101%

## CC1(C)Oc2cc(O)ccc2C2C1=CCn1c(=O)n(-c3cccc([N+](=O)[O-])c3)c(=O)n12 (centres undefined)
RAW264.7 [1]
  Activity: 105%

## O=c1n(-c2ccccc2)c(=O)n2n1CC=C1C2c2ccc(O)cc2OC12CCCC2 (centres undefined)
RAW264.7 [1]
  Activity: 30%
Macrophage
  IC50: 6.05 µM
[2]
  viability at 1 day, 30 µM: 77.8%
[3]
  viability at 4 day, 30 µM: 46%
RAW264.7 [4]
  IC50: 5.09 µM

## COc1ccc2c(c1O)OC(C)(C)C1=CCn3c(=O)n(-c4ccccc4)c(=O)n3C12 (centres undefined)
RAW264.7 [1]
  Activity: 69%
Macrophage
  IC50: 22.2 µM

## CNc1ccc2c(c1)OC(C)(C)C1=CCn3c(=O)n(-c4ccccc4)c(=O)n3C12 (centres undefined)
RAW264.7 [1]
  Activity: 107%

## CC1(C)Oc2cc(O)ccc2C2C1=CCn1c(=O)n(-c3ccccc3)c(=O)n12 (centres undefined)
RAW264.7 [5]
  inhibition: Active
RAW264.7 [6]
  Activity: Active
RAW264.7 [1]
  Activity: 43%
RAW264.7 [7]
  inhibition: Active
RAW264.7 [8]
  inhibition: Active
[9]
  inhibition: Dose-dependent effect
Macrophage
  IC50: 6.13 µM
[2]
  viability at 1 day, 30 µM: 85.9%
[3]
  viability at 4 day, 30 µM: 74%
RAW264.7 [4]
  IC50: 7.07 µM
RAW264.7 [10]
  Activity: Active
RAW264.7 [11]
  Activity: Active
RAW264.7 [12]
  inhibition: Active

## CC1(C)Oc2cc(O)ccc2C2C1=CCn1c(=O)n(-c3ccc(F)cc3)c(=O)n12 (centres undefined)
RAW264.7 [1]
  Activity: 68%
Macrophage
  IC50: 11.9 µM
[2]
  viability at 1 day, 30 µM: 99%
[3]
  viability at 4 day, 30 µM: 80.7%
RAW264.7 [4]
  IC50: 8.08 µM

## Cn1c(=O)n2n(c1=O)C1C(=CC2)C(C)(C)Oc2cc(O)ccc21 (centres undefined)
RAW264.7 [1]
  Activity: 95%

## Cc1ccc(-n2c(=O)n3n(c2=O)C2C(=CC3)C(C)(C)Oc3cc(O)ccc32)cc1 (centres undefined)
RAW264.7 [5]
  inhibition: Active
RAW264.7 [6]
  Activity: Active
RAW264.7 [1]
  Activity: 50%
RAW264.7 [7]
  inhibition: Active
RAW264.7 [8]
  inhibition: Active
[9]
  inhibition: Dose-dependent effect
Macrophage
  IC50: 7.05 µM
[2]
  viability at 1 day, 30 µM: 100%
[3]
  viability at 4 day, 30 µM: 86.9%
RAW264.7 [4]
  IC50: 7.97 µM
RAW264.7 [10]
  Activity: Active
RAW264.7 [11]
  Activity: Active
RAW264.7 [12]
  inhibition: Active

## COc1cc2c(cc1OC)C1C(=CCn3c(=O)n(-c4ccccc4)c(=O)n31)C(C)(C)O2 (centres undefined)
RAW264.7 [1]
  Activity: 99%

## CCCN1CCC2(CC1)Oc1cc(O)ccc1C1C2=CCn2c(=O)n(-c3ccccc3)c(=O)n21 (centres undefined)
RAW264.7 [1]
  Activity: 99%

## CC1(C)Oc2cc(O)ccc2C2C1=CCn1c(=O)n(-c3ccccc3Cl)c(=O)n12 (centres undefined)
RAW264.7 [1]
  Activity: 95%

## COc1ccc(-n2c(=O)n3n(c2=O)C2C(=CC3)C(C)(C)Oc3cc(O)ccc32)cc1 (centres undefined)
RAW264.7 [1]
  Activity: 93%

## COc1cccc(-n2c(=O)n3n(c2=O)C2C(=CC3)C(C)(C)Oc3cc(O)ccc32)c1 (centres undefined)
RAW264.7 [1]
  Activity: 86%

## CC1(C)Oc2ccccc2C2C1=CCn1c(=O)n(-c3ccccc3)c(=O)n12 (centres undefined)
RAW264.7 [5]
  inhibition: inactive
RAW264.7 [6]
  Activity: inactive
RAW264.7 [1]
  Activity: 104%
[13]
  inhibition: Active
RAW264.7 [7]
  inhibition: inactive
RAW264.7 [8]
  inhibition: inactive
RAW264.7 [10]
  Activity: inactive
RAW264.7 [11]
  Activity: inactive
RAW264.7 [12]
  inhibition: inactive

## CC1(C)Oc2cc(O)ccc2C2C1=CCn1c(=O)n(-c3ccc(C(C)(C)C)cc3)c(=O)n12 (centres undefined)
RAW264.7 [1]
  Activity: 53%
Macrophage
  IC50: 6.77 µM
[2]
  viability at 1 day, 30 µM: 79.7%
[3]
  viability at 4 day, 30 µM: 73.4%
RAW264.7 [4]
  IC50: 6.94 µM

## CC(=O)N1CCC2(CC1)Oc1cc(O)ccc1C1C2=CCn2c(=O)n(-c3ccccc3)c(=O)n21 (centres undefined)
RAW264.7 [1]
  Activity: 113%

## CC1(C)Oc2cc(F)ccc2C2C1=CCn1c(=O)n(-c3ccccc3)c(=O)n12 (centres undefined)
RAW264.7 [1]
  Activity: 121%

## COc1ccc2c(c1)C1C(=CCn3c(=O)n(-c4ccccc4)c(=O)n31)C(C)(C)O2 (centres undefined)
RAW264.7 [1]
  Activity: 100%
